Measured values published in publication PMC4168015 (Journal of biomolecular screening, 2013).
“Also recorded” adds a separate entry of the source. Read-outs that look alike come from different tables or passages of the source.

Columns and labels:
Skp2-Cks1 interaction = Skp2-Cks1 interaction (Homo sapiens, UniProt P61024+Q13309); assay: AlphaScreen assay for Skp2-Cks1 interaction; type: binding
[1] = target: SCF^Skp2 (E3) ubiquitination of p27 (Homo sapiens, UniProt Q13309); assay: In vitro p27 ubiquitination assay; type: biochemical
Outline: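 Mouse p27 translated in rabbit reticulocyte lysate with [35S]-methionine and phosphorylated by recombinant CDK2–cyclin E. It was then mixed with 100 nM E1, 200 nM His-Cdc34, 100 nM SCFSkp2, 50 nM Cks1, 10 μM ubiquitin, 10 μM methylated ubiquitin, ATP regeneration system, 1 μM ubiquitin aldehyde and 1 μM MG132. Run 30 min, 30 °C; products read by SDS-PAGE/phosphorimager. Test compound 40 μM.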

[2] = tested on: mink lung epithelial cell line stably expressing GFP-p27; assay: GFP-p27 stabilization in mink lung epithelial cell line; type: cell-based; conditions: for endogenous p27 level: mink lung epithelial cell line; for stabilization of GFP-p27: mink lung epithelial cell line stably expressing GFP-p27
p210^bcr-abl = conditions: read-out: IC50 against p210^bcr-abl in vitro; cited from earlier work
K562 leukemia cell lines = conditions: read-out: GI50 against K562 leukemia cell lines; cited from earlier work
Cks1 (Homo sapiens) [3] = target: Cks1 (Homo sapiens) (UniProt P61024); conditions: cited from earlier work
Chain of Cks1 (Homo sapiens) (P61024 2-79): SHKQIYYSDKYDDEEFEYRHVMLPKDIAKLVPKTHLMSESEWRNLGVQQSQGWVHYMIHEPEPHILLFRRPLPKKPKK

Cks1 (Homo sapiens) [4] = target: Cks1 (Homo sapiens) (UniProt P61024); assay: ITC; conditions: cited from earlier work
[5] = read-out: Inhibition of Skp2-Cks1 IC50, AlphaScreen, GST-Skp2/Skp1 20 nM, Cks1 200 nM
[6] = read-out: p27 Ub IC50, in vitro p27 ubiquitination

Chain of Skp2 (Q13309 whole entry): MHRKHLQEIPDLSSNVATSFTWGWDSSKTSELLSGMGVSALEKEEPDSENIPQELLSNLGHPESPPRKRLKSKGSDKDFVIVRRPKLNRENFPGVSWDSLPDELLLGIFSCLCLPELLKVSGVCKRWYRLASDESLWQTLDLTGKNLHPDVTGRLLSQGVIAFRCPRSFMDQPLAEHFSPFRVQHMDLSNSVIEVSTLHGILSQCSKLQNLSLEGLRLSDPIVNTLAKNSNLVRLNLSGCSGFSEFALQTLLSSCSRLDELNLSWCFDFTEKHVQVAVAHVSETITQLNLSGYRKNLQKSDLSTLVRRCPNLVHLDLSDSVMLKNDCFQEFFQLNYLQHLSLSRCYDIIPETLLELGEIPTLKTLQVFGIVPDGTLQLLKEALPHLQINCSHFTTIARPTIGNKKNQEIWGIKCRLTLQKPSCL

IC50 (Skp2-Cks1 interaction; [5]) | IC50 [1, 6] | Compound | effect on Skp2-Cks1 interaction (in words) (Skp2-Cks1 interaction; AlphaScreen) | effect on p27 ubiquitination in vitro (in words) [1] | further results
1090 ± 189 µM | > 300 µM | CCCCC(=O)c1ccc(OC)c(C)c1 [Compound A857] |  |  | 
8310 ± 1460 µM | > 300 µM | CCCCC(=O)c1ccc(OC)c(C)c1 [Compound E857] |  |  | 
71 ± 4.4 µM | ~15 µM | CCCCC(=O)c1ccc(OC)c(C)c1 [Compound Q857] | blocked the Skp2-Cks1 interaction at low μM concentrations | inhibited p27 ubiquitination in vitro | 
75.6 ± 6.8 µM | ~80 µM | COC(=O)c1ccc(CCc2cc(O)ccc2O)cc1 [NSC681152] | blocked the Skp2-Cks1 interaction at low μM concentrations | impeded p27 polyubiquitination in a dose-dependent manner; also recorded: inhibited p27 ubiquitination in vitro | endogenous p27 level [2]: increases only marginally; stabilization of GFP-p27 [2]: dose-dependent stabilization; IC50 (p210^bcr-abl): 2.64 µM; GI50 (K562 leukemia cell lines): 18.5 µM

Further lines, the compound ahead of its results:

Compound | IC50 (Skp2-Cks1 interaction; [5]) | IC50 [1, 6] | effect on Skp2-Cks1 interaction (in words) (Skp2-Cks1 interaction; AlphaScreen) | effect on p27 ubiquitination in vitro (in words) [1] | further results
O=C1C=CC(=O)C=C1 [BQ, 1,4-benzoquinone, reference compound] |  |  | no effect | no effect | IC50 (Skp2-Cks1 interaction): 626 ± 65.7 µM; IC50 [1]: > 300 µM
O=C(OCC12CC3CC(CC(C3)C1)C2)c1ccc(NCc2cc(O)ccc2O)cc1 [Compound 857] | 36 ± 6.2 µM | ~30 µM | blocked the Skp2-Cks1 interaction at low μM concentrations |  | effect on p27 ubiquitination in vitro (in words) ([1]; listed as NSC689857): impeded p27 polyubiquitination in a dose-dependent manner; also recorded: inhibited p27 ubiquitination in vitro; endogenous p27 level [2]: increases only marginally; stabilization of GFP-p27 [2]: dose-dependent stabilization; IC50 (p210^bcr-abl): 12.6 µM; GI50 (K562 leukemia cell lines): 12.8 µM
Cc1cc(O)ccc1O [MHQ, methylhydroquinone, reference compound] |  |  | no effect | no effect | IC50 (Skp2-Cks1 interaction): 434 ± 39.5 µM; IC50 [1]: > 300 µM
Skp2 (from UniProt Q13309) |  |  |  |  | Kd (Cks1 (Homo sapiens) [3]): 0.14 µM; Kd (Cks1 (Homo sapiens) [4]): 0.014 µM
